According to ChEMBL document CHEMBL3853318, “Structure-Based Optimization of Potent, Selective, and Orally Bioavailable CDK8 Inhibitors Discovered by High-Throughput Screening” (J Med Chem, 2016):
Values after ≈ are worked out from the molar mass of the structure shown. Active and inactive are the calls of the source. The calls are words filed in the database; no cut-off is given here.

Columns and labels:
[1] = Oral bioavailability in NMRI mouse at 0.5 mg/kg via gavage measured over 6 hrs measured over 6 hrs; format: ADME, organism-based; conditions: in vivo
Mus musculus [2] = experiment: Toxicity in NCr athymic mouse xenografted with human SW620 cells assessed as drug tolerance at 100 mg/kg, po qd administered for 16 days; format: organism-based, SW-620; conditions: in vivo, 384 h
How it was run: (§1)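 Female NCr athymic mice bearing SW620 colorectal xenografts received oral treatment for 16 days. Body weights were recorded and expressed as % of day 0 values.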

[3] = Intrinsic clearance in rat liver microsomes at 1 uM preincubated for 5 mins followed by NADPH addition measured after 5 to 30 mins by LC-MS/MS analysis; format: ADME; conditions: read-out: CLH
[4] = target: Sodium-dependent dopamine transporter (Homo sapiens, UniProt Q01959); experiment: Displacement of [3H]BTCP from human recombinant dopamine transporter expressed in CHO cells after 120 mins by scintillation counting method; format: cell-based
Chain of Sodium-dependent dopamine transporter (Q01959 whole entry): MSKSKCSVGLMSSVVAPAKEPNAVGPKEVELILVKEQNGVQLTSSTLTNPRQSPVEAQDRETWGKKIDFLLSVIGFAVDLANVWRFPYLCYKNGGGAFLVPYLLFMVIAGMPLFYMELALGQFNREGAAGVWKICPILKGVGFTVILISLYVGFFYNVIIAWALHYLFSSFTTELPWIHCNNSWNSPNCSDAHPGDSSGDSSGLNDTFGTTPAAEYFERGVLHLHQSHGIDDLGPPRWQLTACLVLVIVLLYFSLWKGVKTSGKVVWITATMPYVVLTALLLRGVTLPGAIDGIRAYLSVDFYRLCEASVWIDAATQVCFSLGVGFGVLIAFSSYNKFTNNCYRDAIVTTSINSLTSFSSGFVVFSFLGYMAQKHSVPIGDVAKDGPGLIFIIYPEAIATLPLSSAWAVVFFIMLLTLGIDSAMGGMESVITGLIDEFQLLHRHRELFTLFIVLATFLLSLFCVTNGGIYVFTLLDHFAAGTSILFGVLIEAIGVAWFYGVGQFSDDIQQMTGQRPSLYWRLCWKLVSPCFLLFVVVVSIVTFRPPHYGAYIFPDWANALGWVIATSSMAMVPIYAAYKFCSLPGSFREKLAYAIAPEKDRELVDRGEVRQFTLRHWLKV

[5] = Plasma clearance in Beagle dog at 0.2 mg/kg, iv as bolus dose or 0.5 mg/kg, po via gavage measured over 48 hrs; format: ADME, organism-based, Canis lupus familiaris
[6] = target: T1, Cyclin-dependent kinase 8 (Homo sapiens, UniProt P49336); experiment: Inhibition of CDK8 in human PA1 cells assessed as suppression of WNT3a ligand-induced WNT pathway by luciferase reporter gene assay; format: cell-based, PA-1
Target sequence in this assay (P49336 whole entry): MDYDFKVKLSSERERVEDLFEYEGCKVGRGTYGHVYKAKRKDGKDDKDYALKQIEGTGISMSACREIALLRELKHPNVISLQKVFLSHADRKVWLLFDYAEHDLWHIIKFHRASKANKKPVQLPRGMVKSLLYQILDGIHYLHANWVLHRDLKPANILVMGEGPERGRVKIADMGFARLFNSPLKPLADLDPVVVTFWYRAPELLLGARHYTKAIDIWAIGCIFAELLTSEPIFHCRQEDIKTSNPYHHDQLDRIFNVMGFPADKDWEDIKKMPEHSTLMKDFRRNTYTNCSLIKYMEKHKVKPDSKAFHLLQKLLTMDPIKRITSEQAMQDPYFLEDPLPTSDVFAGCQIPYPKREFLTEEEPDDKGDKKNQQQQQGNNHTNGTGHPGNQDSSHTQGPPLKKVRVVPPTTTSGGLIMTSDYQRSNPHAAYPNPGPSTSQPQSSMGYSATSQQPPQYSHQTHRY

[7] = Fraction unbound in NMRI mouse plasma at 0.2 mg/kg, iv as bolus dose or 0.5 mg/kg, po via gavage measured over 6 hrs; format: ADME, organism-based
[8] = Plasma clearance in Wistar rat at 0.2 mg/kg, iv as bolus dose or 0.5 mg/kg, po via gavage measured over 6 hrs relative to hepatic blood flow; format: ADME, organism-based, Liver; conditions: in vivo
[9] = Plasma clearance in Beagle dog at 0.2 mg/kg, iv as bolus dose or 0.5 mg/kg, po via gavage measured over 48 hrs relative to hepatic blood flow; format: ADME, organism-based, Canis lupus familiaris, Liver; conditions: in vivo
[10] = Oral bioavailability in Beagle dog at 0.5 mg/kg via gavage measured over 48 hrs; format: ADME, organism-based, Canis lupus familiaris; conditions: in vivo
[11] = Inhibition of CYP450 (unknown origin); format: ADME, Homo sapiens
Mus musculus [12] = experiment: Toxicity in NCr athymic mouse xenografted with human SW620 cells assessed as effect on body weight at 100 mg/kg, po qd administered for 16 days; format: organism-based, SW-620; conditions: in vivo, 384 h; how it was run: as §1
[13] = Apparent permeability from apical to basolateral side in human Caco2 cells at 1 uM after 2 hrs by Transwell assay; format: ADME, cell-based; conditions: Caco-2
Mus musculus [14] = experiment: In vivo inhibition of CDK8-mediated STAT1 phosphorylation at Ser727 in human SW620 cells xenografted in NCr athymic mouse at 100 mg/kg, po qd administered for 16 days measured 2 to 24 hrs post last dose by immunoassay; format: functional, organism-based; conditions: SW-620
How it was run: (§2)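 SW620 xenografts in female NCr athymic mice were dosed orally for 16 days. Phospho-STAT1 Ser727 was measured by Luminex immunoassay, normalized to total STAT1 and expressed as % of vehicle controls at each time point (2 h to 24 h after dosing).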

[15] = Volume of distribution at steady state in Beagle dog at 0.2 mg/kg, iv as bolus dose or 0.5 mg/kg, po via gavage measured over 48 hrs; format: ADME, organism-based, Canis lupus familiaris; conditions: in vivo, read-out: Vdss
[16] = Efflux ratio of permeability in human Caco2 cells at 1 uM after 2 hrs by Transwell assay; format: ADME, cell-based; conditions: Caco-2
[17] = Fraction unbound in Wistar rat plasma at 0.2 mg/kg, iv as bolus dose or 0.5 mg/kg, po via gavage measured over 6 hrs; format: ADME, organism-based
[18] = Thermodynamic solubility of the compound in PBS at pH 7.4; format: physicochemical; conditions: read-out: Therm_solubility
[19] = Oral bioavailability in Wistar rat at 0.5 mg/kg via gavage measured over 6 hrs; format: ADME, organism-based; conditions: in vivo
[20] = Half life in Beagle dog at 0.2 mg/kg, iv as bolus dose or 0.5 mg/kg, po via gavage; format: ADME, organism-based, Canis lupus familiaris; conditions: in vivo
[21] = Thermodynamic solubility of the compound in FaSSIF at pH 6.5; format: physicochemical; conditions: read-out: Therm_solubility
[22] = target: T1, Cyclin-dependent kinase 8; experiment: Inhibition of CDK8 in human 7dF3 cells preincubated for 2 hrs followed by beta-oestradiol addition measured after 24 hrs by luciferase reporter gene assay; format: cell-based
Target sequence in this assay (P49336 whole entry): as above

Mus musculus [23] = experiment: Toxicity in NCr athymic mouse xenografted with human SW620 cells assessed as drug tolerance at 50 mg/kg, po bid administered for 16 days; format: organism-based, SW-620; conditions: in vivo, 384 h; how it was run: as §1
hERG (KCNH2) = hERG (KCNH2) (Homo sapiens, UniProt Q12809); experiment: Inhibition of human ERG at 10 uM relative to control
Chain of hERG (KCNH2) (Q12809 whole entry): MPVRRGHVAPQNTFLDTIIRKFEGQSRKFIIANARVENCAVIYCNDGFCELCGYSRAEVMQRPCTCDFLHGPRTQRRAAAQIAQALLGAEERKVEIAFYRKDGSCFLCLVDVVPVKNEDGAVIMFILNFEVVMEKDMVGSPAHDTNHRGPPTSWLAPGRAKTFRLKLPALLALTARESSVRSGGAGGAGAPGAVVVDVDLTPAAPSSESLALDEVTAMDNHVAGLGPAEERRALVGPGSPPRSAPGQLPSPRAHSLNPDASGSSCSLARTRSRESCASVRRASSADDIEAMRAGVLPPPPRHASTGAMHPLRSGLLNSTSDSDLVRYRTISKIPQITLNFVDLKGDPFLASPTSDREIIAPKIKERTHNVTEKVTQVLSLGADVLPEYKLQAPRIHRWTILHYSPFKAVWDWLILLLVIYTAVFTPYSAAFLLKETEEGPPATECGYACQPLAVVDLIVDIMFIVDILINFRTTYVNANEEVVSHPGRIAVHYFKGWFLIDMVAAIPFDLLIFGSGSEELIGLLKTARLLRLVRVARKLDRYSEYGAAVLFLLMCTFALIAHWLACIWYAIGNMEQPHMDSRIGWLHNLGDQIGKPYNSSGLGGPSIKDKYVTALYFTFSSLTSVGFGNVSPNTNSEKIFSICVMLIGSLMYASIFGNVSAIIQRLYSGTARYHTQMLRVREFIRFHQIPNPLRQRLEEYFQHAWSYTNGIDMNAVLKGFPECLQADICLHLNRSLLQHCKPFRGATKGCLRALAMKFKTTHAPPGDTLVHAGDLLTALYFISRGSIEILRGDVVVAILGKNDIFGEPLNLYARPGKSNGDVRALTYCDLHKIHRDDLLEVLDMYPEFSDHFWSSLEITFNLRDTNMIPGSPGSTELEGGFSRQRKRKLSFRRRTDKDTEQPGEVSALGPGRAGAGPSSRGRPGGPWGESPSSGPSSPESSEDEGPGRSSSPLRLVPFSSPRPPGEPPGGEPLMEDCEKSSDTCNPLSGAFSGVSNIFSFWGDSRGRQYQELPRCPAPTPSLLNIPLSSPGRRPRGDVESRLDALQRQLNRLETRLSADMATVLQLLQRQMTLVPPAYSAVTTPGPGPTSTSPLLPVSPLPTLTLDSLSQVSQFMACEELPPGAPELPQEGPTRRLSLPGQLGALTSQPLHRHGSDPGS

[24] = Antitumor activity against human SW620 cells xenografted in NCr athymic mouse assessed as tumor growth inhibition at 100 mg/kg, po qd administered for 16 days relative to control; format: functional, SW-620
How it was run: (§3)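 Female NCr athymic mice bearing SW620 human colorectal carcinoma xenografts were dosed orally for 16 days. Growth inhibition was expressed as T/C ratio based on final tumor weights versus vehicle controls.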

[25] = Plasma clearance in NMRI mouse at 0.2 mg/kg, iv as bolus dose or 0.5 mg/kg, po via gavage measured over 6 hrs relative to hepatic blood flow; format: ADME, organism-based, Liver; conditions: in vivo
[26] = Fraction unbound in Beagle dog plasma at 0.2 mg/kg, iv as bolus dose or 0.5 mg/kg, po via gavage measured over 48 hrs; format: ADME, organism-based, Canis lupus familiaris
[27] = Intrinsic clearance in human liver microsomes at 1 uM preincubated for 5 mins followed by NADPH addition measured after 5 to 30 mins by LC-MS/MS analysis; format: ADME; conditions: read-out: CLH
[28] = Kinetic solubility of the compound; format: physicochemical; conditions: read-out: Kinetic_solubility
[29] = target: T1, Cyclin-dependent kinase 8; experiment: Inhibition of CDK8 in human COLO205 cells expressing APC mutant assessed as suppression of WNT pathway by luciferase reporter gene assay; format: cell-based; conditions: colo 205
Target sequence in this assay (P49336 whole entry, looked up, change not shown): as the sequence (P49336 whole entry) above

[30] = Half life in Wistar rat at 0.2 mg/kg, iv as bolus dose or 0.5 mg/kg, po via gavage; format: ADME, organism-based; conditions: in vivo
[31] = Volume of distribution at steady state in Wistar rat at 0.2 mg/kg, iv as bolus dose or 0.5 mg/kg, po via gavage measured over 6 hrs; format: ADME, organism-based; conditions: in vivo, read-out: Vdss
[32] = target: T1, Cyclin-dependent kinase 8; experiment: Inhibition of CDK8 in human LS174T cells expressing beta-catenin mutant assessed as suppression of WNT pathway by luciferase reporter gene assay; format: cell-based
Target sequence in this assay (P49336 whole entry, looked up, change not shown): as the sequence (P49336 whole entry) above

[33] = Volume of distribution at steady state in NMRI mouse at 0.2 mg/kg, iv as bolus dose or 0.5 mg/kg, po via gavage measured over 6 hrs; format: ADME, organism-based; conditions: in vivo, read-out: Vdss
Mus musculus [34] = experiment: In vivo inhibition of CDK8-mediated STAT1 phosphorylation at Ser727 in human SW620 cells xenografted in NCr athymic mouse at 50 mg/kg, po bid administered for 16 days measured 2 to 24 hrs post last dose by immunoassay; format: functional, organism-based; conditions: SW-620; how it was run: as §2
[35] = Plasma clearance in Wistar rat at 0.2 mg/kg, iv as bolus dose or 0.5 mg/kg, po via gavage measured over 6 hrs; format: ADME, organism-based
[36] = Plasma clearance in NMRI mouse at 0.2 mg/kg, iv as bolus dose or 0.5 mg/kg, po via gavage measured over 6 hrs; format: ADME, organism-based
[37] = Thermodynamic solubility of the compound in FeSSIF at pH 5; format: physicochemical; conditions: read-out: Therm_solubility
[38] = Intrinsic clearance in mouse liver microsomes at 1 uM preincubated for 5 mins followed by NADPH addition measured after 5 to 30 mins by LC-MS/MS analysis; format: ADME; conditions: read-out: CLH
[39] = target: T1, Cyclin-dependent kinase 8; experiment: Inhibition of CDK8 in human SW620 cells assessed as decrease in STAT1 phosphorylation at Ser727; format: cell-based, SW-620
Target sequence in this assay (P49336 whole entry): as above

[40] = Antitumor activity against human SW620 cells xenografted in NCr athymic mouse assessed as tumor growth inhibition at 50 mg/kg, po bid administered for 16 days relative to control; format: functional, SW-620; how it was run: as §3
[41] = Half life in NMRI mouse at 0.2 mg/kg, iv as bolus dose or 0.5 mg/kg, po via gavage; format: ADME, organism-based; conditions: in vivo
CDK8/Cyclin C = CDK8/Cyclin C (Homo sapiens, UniProt P49336); experiment: Inhibition of Alexa647 tracer binding to full length recombinant human His-tagged CDK8/cyclin C expressed in Baculovirus expression system preincubated for 20 mins followed by tracer addition and incubated in dark for 60 mins by FRET-based Lanthascreen assay
Chain of CDK8/Cyclin C (P49336 whole entry): as above
Chain of CDK8/Cyclin C (P24863 whole entry, further chain): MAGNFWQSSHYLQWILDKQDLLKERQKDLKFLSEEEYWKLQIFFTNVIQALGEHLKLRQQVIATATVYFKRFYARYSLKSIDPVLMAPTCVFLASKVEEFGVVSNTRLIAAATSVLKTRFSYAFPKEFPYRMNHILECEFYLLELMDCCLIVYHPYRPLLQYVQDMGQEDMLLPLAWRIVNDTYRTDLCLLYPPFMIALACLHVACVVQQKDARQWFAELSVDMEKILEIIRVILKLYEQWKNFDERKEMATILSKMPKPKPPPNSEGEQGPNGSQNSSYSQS

[42] = target: Glycogen synthase kinase-3 alpha (Homo sapiens) (UniProt P49840); experiment: Inhibition of GSK-3alpha (unknown origin) at 1 uM relative to control
Chain of Glycogen synthase kinase-3 alpha (Homo sapiens) (P49840 2-483 limits assumed): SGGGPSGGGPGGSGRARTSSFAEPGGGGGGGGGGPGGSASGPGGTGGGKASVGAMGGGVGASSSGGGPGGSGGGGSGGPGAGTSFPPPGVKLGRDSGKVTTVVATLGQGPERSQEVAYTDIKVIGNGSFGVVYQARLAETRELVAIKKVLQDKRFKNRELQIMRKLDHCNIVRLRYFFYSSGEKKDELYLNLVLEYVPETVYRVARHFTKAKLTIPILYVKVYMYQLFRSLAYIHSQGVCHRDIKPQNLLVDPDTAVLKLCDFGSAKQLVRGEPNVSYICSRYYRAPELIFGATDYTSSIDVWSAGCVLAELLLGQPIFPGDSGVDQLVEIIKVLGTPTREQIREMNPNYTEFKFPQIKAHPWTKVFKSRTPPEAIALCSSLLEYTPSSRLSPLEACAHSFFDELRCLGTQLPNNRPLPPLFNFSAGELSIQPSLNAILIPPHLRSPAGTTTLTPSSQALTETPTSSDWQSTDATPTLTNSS

Mus musculus [43] = experiment: Toxicity in NCr athymic mouse xenografted with human SW620 cells assessed as body weight loss at 50 mg/kg, po bid administered for 16 days; format: organism-based, SW-620; conditions: in vivo, 384 h; how it was run: as §1

## Cc1n[nH]c2ncc(C(=O)N3CCC[C@H]3c3ccc(Cl)cc3)cc12
[1]
  bioavailability: 25%
Mus musculus [2]
  Activity: Non-Toxic
[3]
  microsomal CLint at 1 µM: < 10 µL/min/mg
[4]
  IC50: 8500 nM
[5]
  clearance: 22.5 mL/min/kg
[6]
  IC50: 52 nM
[7]
  fraction unbound at 6 h: 0.13
[8]
  CL: 34.6%
[9]
  CL: 53.8%
[10]
  bioavailability: 39%
[11]
  IC50: > 20000 nM
Mus musculus [12]
  Activity: Non-Toxic
[13]
  Papp A→B at 2 h, 1 µM: 44 ×10⁻⁶ cm/s
Mus musculus [14]
  inhibition: Active
[15]
  Vd: 1.47 L/kg
[16]
  efflux ratio at 2 h, 1 µM: 1.5
[17]
  fraction unbound at 6 h: 0.19
[18]
  solubility thermodynamic: 399 µg/mL (≈ 1170 µM)
[19]
  bioavailability: 66%
[20]
  half-life: 49.8 min
[21]
  solubility thermodynamic: 628 µg/mL (≈ 1840 µM)
[22]
  IC50: 6.5 nM
Mus musculus [23]
  Activity: Non-Toxic
hERG (KCNH2)
  inhibition at 10 µM: 18%
[24]
  T/C: 57%
[25]
  CL: 22.5%
[26]
  fraction unbound at 48 h: 0.5
[27]
  microsomal CLint at 1 µM: 45 µL/min/mg
[28]
  solubility kinetic: > 200 µM
[29]
  IC50: 9 nM
[30]
  half-life: 51.6 min
[31]
  Vd: 1.62 L/kg
[32]
  IC50: 32 nM
[33]
  Vd: 0.59 L/kg
Mus musculus [34]
  inhibition: Active
[35]
  clearance: 25 mL/min/kg
[36]
  clearance: 22.8 mL/min/kg
[37]
  solubility thermodynamic: 836 µg/mL (≈ 2450 µM)
[38]
  microsomal CLint at 1 µM: < 10 µL/min/mg
[39]
  IC50: 8 nM
[40]
  T/C: 49%
[41]
  half-life: 27 min
CDK8/Cyclin C
  IC50: 2.6 nM
[42]
  inhibition: > 50%
Mus musculus [43]
  Activity: Non-Toxic
